Experimental findings from ChEMBL document CHEMBL4823321, “Improving the Adjuvanticity of Small Molecule Immune Potentiators Using Covalently Linked NF-κB Modulators” (ACS Med Chem Lett, 2021) are described below.

Active and inactive are the calls of the source. The rule behind the calls is not given here.

Data set [1] in a line: Toxicity in C57BL/6 mouse BMDC cells assessed as induction of inflammation by measuring increase in IL-6 secretion at 200 nM measured after 8 hrs by ELISA. Particulars: 0.2 µM. The data set is classed as cell-based. The procedure, abridged:
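Murine bone-marrow-derived dendritic cells incubated 8 h with compounds at 200 nM; secreted IL-6 quantified by ELISA; triplicate; one-way ANOVA versus TLR7/8 SMIP.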
A general note: In an ELISA, binding on a coated surface is turned into a signal by an enzyme label.

For data set [2], the system named is RAW264.7. In words: Inhibition of COX-2 expression in mouse RAW264.7 cells at 500 nM incubated for 16 hrs by western blot analysis. Type of data set: functional, cell-based. The method in brief:
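After 16 h with 500 nM compounds, RAW macrophages were lysed; proteins separated by SDS-PAGE, transferred to membrane and probed with anti-COX-2 antibody; triplicate.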
(In general: Immunoblotting shows a protein as a band on a membrane.)

Data set [3] concerns Mus musculus. In words: Induction of T-cell immunity in C57BL/6 mouse splenocytes assessed as increase in CD3+CD8+ tetramer administered intramuscularly on day 1 and as booster dose on day 14 in presence of ovalbumin and SINFEKL MHC specific tetramer measured on day 28 by flow cytometric analysis. Type of data set: functional, cell-based. Particulars: time 28.0 day.
The test system of the next data set is BMDC. The experiment in a line: Modulator activity at NF-kappaB in C57BL/6 mouse BMDC cells assessed as increase in cell surface CD40 expression at 200 nM measured after 8 hrs by FACS analysis. The data set is classed as cell-based. The conditions noted are these: filed as modulator. The procedure, abridged:
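Murine bone-marrow-derived dendritic cells incubated 8 h with compounds at 200 nM; cells stained for surface CD40 and quantified by flow cytometry.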
Background: Flow cytometry measures light scatter and fluorescence of single cells or particles in a stream.

Data set [4] in a line: Systemic toxicity in C57BL/6 mouse assessed as increase in serum TNF-alpha level administered intramuscularly in presence of ovalbumin measured after 1 hr. Particulars: in vivo, im. The procedure, abridged: (§1)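 Mice vaccinated with ovalbumin admixed with adjuvant in PBS, i.m.; serum collected 1 h after injection for IL-6 and TNF-α; one-way ANOVA versus PBS control.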
A short description of data set [5]: Systemic toxicity in CT26 cells xenografted BALB/c mouse tumor model assessed as reduction in lymphocyte count in peripheral blood at 20 nmol, IT and measured after 24 hrs by hematological analysis. The data set is classed as cell-based. Particulars: in vivo, other. The procedure, abridged: (§2)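 Subcutaneous CT-26 tumors established for 11 days, then compounds given peritumorally; peripheral blood collected 24 h later for hematological analysis of white blood cell and lymphocyte counts.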

A short description of data set [6]: Systemic toxicity in C57BL/6 mouse assessed as increase in serum IL-6 level administered intramuscularly in presence of ovalbumin measured after 1 hr. The conditions noted are these: in vivo, im. The procedure, abridged: as §1
Data set [7] in a line: Systemic toxicity in CT26 cells xenografted BALB/c mouse tumor model assessed as reduction in white blood count in peripheral blood at 20 nmol, IT and measured after 24 hrs by hematological analysis. The data set is classed as cell-based. The conditions noted are these: in vivo, other. The method in brief:
as §2

The subject of data set [8] is RAW264.7. The experiment in a line: Inhibition of iNOS expression in mouse RAW264.7 cells at 500 nM incubated for 16 hrs by western blot analysis. The data set is classed as functional, cell-based.
For data set [9], the system named is RAW264.7. The experiment in a line: Inhibition of NO production in mouse RAW264.7 cells at 500 nM incubated for 16 hrs by Griess reagent based analysis. The data set is classed as functional, cell-based. The procedure, abridged:
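Nitrite measured with Griess reagent in supernatants of RAW macrophages incubated 16 h with 500 nM compounds; triplicate; one-way ANOVA versus TLR7/8 SMIP.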

Data set [10] deals with TLR7 and TLR8 (Mus musculus) (UniProt P58681+P58682). In words: Agonist activity at TLR7/8 in mouse RAW-blue cells assessed as immune activation by measuring induction of NFkappaB activation at 500 nM measured after 24 hrs by quanti-blue SEAP reporter gene-based assay. Type of data set: cell-based. The conditions noted are these: filed as agonist. The method in brief: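 RAW-Blue macrophages exposed to compounds at 500 nM for 24 h at 37 °C; NF-κB-driven reporter read-out; triplicate samples; one-way ANOVA against TLR7/8 SMIP.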
Sequence of TLR7 and TLR8 (Mus musculus) (P58681 whole entry, looked up): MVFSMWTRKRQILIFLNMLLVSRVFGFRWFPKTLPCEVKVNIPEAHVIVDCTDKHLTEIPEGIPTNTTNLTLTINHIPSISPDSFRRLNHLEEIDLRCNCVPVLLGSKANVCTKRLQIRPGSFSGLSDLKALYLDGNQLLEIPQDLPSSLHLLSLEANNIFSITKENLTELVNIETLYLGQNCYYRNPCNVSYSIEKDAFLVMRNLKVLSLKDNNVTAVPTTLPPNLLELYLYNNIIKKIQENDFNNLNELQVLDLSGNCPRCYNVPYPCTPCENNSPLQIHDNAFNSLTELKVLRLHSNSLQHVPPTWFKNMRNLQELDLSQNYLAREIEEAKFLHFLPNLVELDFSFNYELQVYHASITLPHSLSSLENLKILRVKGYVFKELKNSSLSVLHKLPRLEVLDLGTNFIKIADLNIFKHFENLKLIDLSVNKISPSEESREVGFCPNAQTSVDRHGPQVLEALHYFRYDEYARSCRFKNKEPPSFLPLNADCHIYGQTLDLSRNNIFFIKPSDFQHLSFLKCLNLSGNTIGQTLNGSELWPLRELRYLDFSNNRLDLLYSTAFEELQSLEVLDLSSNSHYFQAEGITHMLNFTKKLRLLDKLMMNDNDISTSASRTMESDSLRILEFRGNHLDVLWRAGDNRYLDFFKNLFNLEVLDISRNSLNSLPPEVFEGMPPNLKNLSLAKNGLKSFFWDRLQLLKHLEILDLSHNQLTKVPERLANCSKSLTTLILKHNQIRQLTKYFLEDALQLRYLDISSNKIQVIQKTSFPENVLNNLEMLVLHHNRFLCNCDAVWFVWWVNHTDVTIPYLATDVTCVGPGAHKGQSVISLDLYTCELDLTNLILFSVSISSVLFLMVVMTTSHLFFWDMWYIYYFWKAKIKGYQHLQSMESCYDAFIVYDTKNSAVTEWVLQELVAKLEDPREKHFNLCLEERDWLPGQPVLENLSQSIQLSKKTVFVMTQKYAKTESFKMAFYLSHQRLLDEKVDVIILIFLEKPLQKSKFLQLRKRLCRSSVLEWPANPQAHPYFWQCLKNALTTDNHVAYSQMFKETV
Sequence of TLR7 and TLR8 (Mus musculus) (P58682 whole entry, looked up): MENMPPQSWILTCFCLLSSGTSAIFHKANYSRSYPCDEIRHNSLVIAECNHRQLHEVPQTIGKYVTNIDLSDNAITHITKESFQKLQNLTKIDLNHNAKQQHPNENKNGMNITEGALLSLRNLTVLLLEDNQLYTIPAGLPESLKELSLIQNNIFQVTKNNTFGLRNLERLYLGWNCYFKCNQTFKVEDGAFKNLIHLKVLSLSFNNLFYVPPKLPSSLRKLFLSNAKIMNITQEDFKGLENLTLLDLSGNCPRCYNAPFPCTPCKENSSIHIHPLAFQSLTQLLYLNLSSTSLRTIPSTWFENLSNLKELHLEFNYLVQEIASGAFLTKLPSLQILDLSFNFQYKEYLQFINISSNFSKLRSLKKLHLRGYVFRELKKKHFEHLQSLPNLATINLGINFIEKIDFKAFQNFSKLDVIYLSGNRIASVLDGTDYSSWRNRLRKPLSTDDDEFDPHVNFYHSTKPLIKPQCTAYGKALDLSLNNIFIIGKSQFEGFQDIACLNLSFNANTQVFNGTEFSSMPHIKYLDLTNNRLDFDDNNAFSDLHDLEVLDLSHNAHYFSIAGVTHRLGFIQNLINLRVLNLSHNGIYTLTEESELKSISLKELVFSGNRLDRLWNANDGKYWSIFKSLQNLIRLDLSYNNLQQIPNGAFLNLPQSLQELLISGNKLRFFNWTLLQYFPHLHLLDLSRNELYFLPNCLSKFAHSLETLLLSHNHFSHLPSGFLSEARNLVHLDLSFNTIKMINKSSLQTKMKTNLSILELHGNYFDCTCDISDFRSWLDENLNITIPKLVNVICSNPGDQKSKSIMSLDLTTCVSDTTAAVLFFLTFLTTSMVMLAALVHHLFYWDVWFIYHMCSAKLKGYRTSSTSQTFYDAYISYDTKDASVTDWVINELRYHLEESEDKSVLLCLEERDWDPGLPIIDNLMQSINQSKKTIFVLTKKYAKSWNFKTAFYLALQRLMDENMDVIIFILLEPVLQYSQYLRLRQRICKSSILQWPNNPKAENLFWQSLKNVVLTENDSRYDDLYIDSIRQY

The nature of data set [11]: Systemic toxicity in CT26 cells xenografted BALB/c mouse tumor model assessed as increase in serum IL-6 level at 20 nmol, IT and measured after 2 hrs. The data set is classed as cell-based. Particulars: in vivo, other. The procedure, abridged: (§3)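 Subcutaneous CT-26 tumors established for 11 days, then compounds given by peritumoral injection; serum collected 2 h later for TNF-α and IL-6.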

Data set [12] relates to Mus musculus. In words: Immuno-adjuvant activity in C57BL/6 mouse assessed as increase in levels of anti-OVA Ig (A+G+M) administered intramuscularly on day 1 and as booster dose on day 14 in presence of ovalbumin and measured on day 28 by ELISA. Particulars: time 28.0 day. The data set is classed as functional, organism-based. The procedure, abridged:
(§4)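 Ovalbumin plus adjuvant in PBS given i.m., boosted on day 14; sera collected at sacrifice on day 28 and anti-OVA antibodies measured; one-way ANOVA versus PBS control.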

The nature of data set [13]: Systemic toxicity in CT26 cells xenografted BALB/c mouse tumor model assessed as increase in serum TNF-alpha level at 20 nmol, IT and measured after 2 hrs. The data set is classed as cell-based. Particulars: in vivo, other. The method in brief: as §3
The test system of data set [14] is RAW264.7. The experiment in a line: Antioxidant activity in mouse RAW264.7 cells assessed as reduction in intracellular ROS level measured after 16 hrs by CM-H2DCFDA based flow cytometry analysis relative to TLR7/8 SMIP. Type of data set: functional. The procedure, abridged:
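RAW macrophages incubated with compounds for 16 h, then loaded with CM-H2DCFDA; intracellular ROS fluorescence quantified by flow cytometry.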

Data set [15] has as its system Mus musculus. In words: Immuno-adjuvant activity in C57BL/6 mouse assessed as increase in levels of anti-OVA IgG administered intramuscularly on day 1 and as booster dose on day 14 in presence of ovalbumin and measured on day 28 by ELISA. The conditions noted are these: time 28.0 day. The data set is classed as functional, organism-based. The procedure, abridged:
as §4

In another data set the test system is Splenocyte. The experiment in a line: Induction of innate immunity in C57BL/6 mouse naive splenocyte assessed as increase in cell proliferation at 3 uM measured after 48 hrs by MTT assay. Type of data set: functional, tissue-based. The method in brief: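 Naive splenocytes incubated 48 h with compounds to assess proliferation.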
The subject of a further data set is CT26. The experiment in a line: Antitumor activity against mouse CT26 cells xenografted in BALB/c mouse assessed as survival rate at 20 nmol, IT administered on day 15,19 and 23 and measured on day 35. The data set is classed as functional. The procedure, abridged:
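Subcutaneous CT-26 colon carcinoma in mice. Once tumors were established at day 11, […], compounds were given by peritumoral injection, then three more injections every 4 days. Tumor size was measured every alternate day. Animals were euthanized when a tumor reached 20 mm in any linear dimension. Kaplan–Meier survival was followed until day 35.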

For data set [16], the system named is Mus musculus. In words: Immuno-adjuvant activity in C57BL/6 mouse assessed as increase in levels of anti-OVA IgA administered intramuscularly on day 1 and as booster dose on day 14 in presence of ovalbumin and measured on day 28 by ELISA. The data set is classed as functional, organism-based. The conditions noted are these: time 28.0 day.

For the molecule `CCCCc1nc2c(N)nc3ccccc3c2n1Cc1ccc(CNC(=O)NCCc2ccc(O)c(O)c2)cc1`, the Activity result in data set [1], in data set [4], in [5], in [6], in [7] and in data set [11] was “Non-Toxic” in each case. For the same molecule, the Activity entry in [13] is “Non-Toxic”. Further, in the data set on RAW264.7 [2], the inhibition result is “inactive”. In the data set on Mus musculus [3], the outcome was inactive. For the same molecule, the result (in the data set on BMDC; in data set [10]; with Mus musculus [12]; with Mus musculus [15]; with Splenocyte) was Active. The inhibition result with RAW264.7 [8] and with RAW264.7 [9] was “Active” in each case. For the same molecule, the “inhibition (INH)” value with RAW264.7 [14] was found to be 50%.
`CCCCc1nc2c(N)nc3ccccc3c2n1Cc1ccc(CNC(=O)c2cccc(-c3cccc(O)c3)c2)cc1`: the Activity result in data set [1], in [4], in data set [5], in data set [6], in [7] and in data set [11] was “Non-Toxic” in each case. The Activity result in data set [13] is recorded as “Non-Toxic”. The inhibition result in the data set with RAW264.7 [2] was “inactive”. Besides, in the data set on Mus musculus [3], the result was inactive. Further, the result (in the data set on BMDC; in data set [10]; in the data set on Splenocyte) was Active. Moreover, the inhibition result in the data set on RAW264.7 [8] and with RAW264.7 [9] was “Active” throughout. Moreover, the “inhibition (INH)” value with RAW264.7 [14] was determined as 50%.
As for `CCCCc1nc2c(N)nc3ccccc3c2n1Cc1ccc(CNC(=O)NCCCCCC(=O)NCc2ccc(O)c(OC)c2)cc1`, the Activity result in data set [1], in [4], in data set [5], in data set [6], in data set [7] and in data set [11] was “Non-Toxic” throughout. Moreover, the Activity entry in data set [13] is reported as “Non-Toxic”. Further, in the data set on RAW264.7 [2], the inhibition entry is “inactive”. Also, the outcome (in the data set on CT26 (time 35.0 day); in the data set with BMDC; in [10]; with Mus musculus [12]; with Mus musculus [15]; in the data set with Splenocyte) was Active. The result in the data set on Mus musculus [16] was Active. The outcome in the data set on Mus musculus [3] was inactive. The inhibition result in the data set with RAW264.7 [8] and in the data set with RAW264.7 [9] was “Active” in each case. Also, in the data set on RAW264.7 [14], the “inhibition (INH)” value is 50%.
For the molecule `CCCCCCCCCCCCCCCCCC(=O)NCCCCOn1c(CCCC)nc2c(N)nc3ccccc3c21` [TELRATOLIMOD], the Activity entry in [5], in [7], in [11] and in data set [13] was “Non-Toxic” throughout.
In the case of `CCCCc1nc2c(N)nc3ccccc3c2n1Cc1ccccc1`, the Activity result in [1], in data set [5], in data set [7], in [11] and in data set [13] was “Toxic” throughout. For the same molecule, the result (in the data set with BMDC; in [10]; in the data set with Splenocyte) was Active.
Consider `CCCCc1nc2c(N)nc3ccccc3c2n1Cc1ccc(CNC(=O)NCCCNC(=O)/C=C/c2ccc(O)c(OC)c2)cc1`, for which the Activity entry in [1] is reported as “Non-Toxic”; in data set [5] it was “Toxic”; in data set [7], “Toxic”; in data set [11] it was “Toxic”; in [13], “Toxic”. In the data set with RAW264.7 [2], the inhibition entry is “inactive”. For the same molecule, the Survival in the data set on CT26 (time 35 day) is recorded as 80%. In addition, the result (with BMDC; in data set [10]; with Splenocyte) was Active. Further, the inhibition result in the data set with RAW264.7 [8] and in the data set with RAW264.7 [9] was “Active” in each case. The “inhibition (INH)” value in the data set with RAW264.7 [14] is listed as 50%.
In the case of `CCCCc1nc2c(N)nc3ccccc3c2n1Cc1ccc(CNC(=O)c2ccc(-c3cccc(O)c3)cc2O)cc1`, the Activity entry in data set [1] is “Toxic”; in [5], “Non-Toxic”; in data set [7] it was “Non-Toxic”; in data set [11], “Non-Toxic”; in [13], “Non-Toxic”. Moreover, the inhibition entry in the data set with RAW264.7 [2] is “inactive”. Moreover, the result (with BMDC; in data set [10]; in the data set on Splenocyte) was Active. Besides, the inhibition result in the data set with RAW264.7 [8] and in the data set with RAW264.7 [9] was “Active” throughout. In addition, the “inhibition (INH)” value in the data set with RAW264.7 [14] amounted to 50%.
`CCOCc1nc2c(N)nc3ccccc3c2n1CC(C)(C)O` [RESIQUIMOD]: the Activity result in [5], in data set [7], in data set [11] and in data set [13] was “Toxic” in each case.
As for `CCCCc1nc2c(N)nc3ccccc3c2n1Cc1ccc(CNC(=O)c2cc(-c3ccc(O)cc3)ccc2O)cc1`, the values for the Activity entry in [1], in data set [5] and in [11] were “Toxic”, “Non-Toxic” and “Non-Toxic”, respectively. Further, the inhibition entry in the data set with RAW264.7 [2] is “inactive”. In addition, the result (with BMDC; in [10]; in the data set on Splenocyte) was Active. Further, the inhibition result in the data set on RAW264.7 [8] and with RAW264.7 [9] was “Active” each time. For the same molecule, the “inhibition (INH)” value in the data set with RAW264.7 [14] was 50%.
